Calls of active or inactive are those of the source. No cut-off for these calls is given here.
How the values were obtained:
Format in all cases: functional, cell-based
PC-12 [1] = assay: Neuroprotective activity in rat PC12 cells assessed as inhibition of amyloid beta(25 to 35)-induced cell death at 10 uM incubated 48 hrs […] by MTT assay
In short: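 PC12 cells were grown in DMEM with 5% FBS and 5% equine serum and seeded at 5000 cells/well for 24 h. Basic medium with 15 μM Aβ25−35 was applied for 48 h, with compound (DMSO stock, >1000-fold dilution) co-added, in triplicate. Viability was measured by MTT (4 h), formazan dissolved in DMSO, and absorbance read at 570 nm. ANOVA/Newman–Keuls.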

PC-12 [2] = assay: Neuroprotective activity in rat PC12 cells assessed as inhibition of SNP-induced cell death at 10 uM incubated 24 hrs post SNP-challenge for 24 hrs by MTT assay
In short: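 PC12 cells were grown in DMEM with 5% FBS and 5% equine serum and seeded at 5000 cells/well for 24 h. Medium was switched to basic medium with 350 μM SNP for 24 h, with compound (DMSO stock, >1000-fold dilution) added at the same time, in triplicate. MTT was added for 4 h, formazan dissolved in DMSO, and A570 read. ANOVA with Newman–Keuls post hoc test.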

PC-12 [3] = assay: Neuroprotective activity in rat PC12 cells assessed as inhibition of serum starvation-induced cell death after 24 hrs by MTT assay
In short: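 Serum-withdrawal model: PC12 cells (5000/well) were pre-grown 24 h in DMEM with 5% FBS and 5% equine serum, then moved to plain DMEM. Compound (DMSO stock, >1000-fold dilution) was added at the same time, in triplicate, and cells were incubated 24 h at 37 °C, 5% CO2. MTT was added for 4 h, formazan dissolved in DMSO, and A570 read. ANOVA with Newman–Keuls test.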

| SMILES | Activity (PC-12 [1]) | Activity (PC-12 [2]) | Activity (PC-12 [3]) |
| --- | --- | --- | --- |
| COc1c2c(cc3c1[nH]c1ccccc13)[C@H]1O[C@@H]([C@H]2O)C(C)(C)O1 | inactive | inactive | inactive |
| COc1cc2c(cc1O)[nH]c1c(CC=C(C)C)c(O)c(C=O)cc12 | Active | inactive | inactive |
| COc1ccc2[nH]c3ccc(C=O)cc3c2c1 | inactive | inactive | inactive |
| COc1cc(C=O)cc2c1[nH]c1ccccc12 | Active | Active | inactive |
| CC(C)=CCc1c(C=O)cc2c([nH]c3ccccc32)c1O | Active | inactive | inactive |
| COc1ccc2[nH]c3c(O)cc(C=O)cc3c2c1 | inactive | Active | inactive |
| COC(=O)c1ccc2[nH]c3ccc(OC)cc3c2c1 | inactive | Active | inactive |
| COc1c2c(cc3c1[nH]c1ccccc13)C(=O)O[C@H](C(C)(C)O)[C@H]2O | inactive | inactive | inactive |
| COc1c2c(cc3c1[nH]c1ccccc13)C(=O)O[C@@H]2[C@H](O)C(C)(C)O | inactive | inactive | inactive |
| COc1c2c(cc3c1[nH]c1ccccc13)C(=O)C[C@@H]2O | inactive | inactive | inactive |
| COc1c2c(cc3c1[nH]c1ccccc13)[C@H]1O[C@@H](C2)C(C)(C)O1 | Active | Active | inactive |
| COc1c2c(cc3c1[nH]c1ccccc13)C(=O)C(=C(C)C)C2 | inactive | inactive | inactive |
| COc1ccc2[nH]c3cc(OC)c(C=O)cc3c2c1 | inactive | inactive | inactive |
| O=Cc1ccc2[nH]c3ccccc3c2c1 | inactive | inactive | inactive |
| COc1ccc2[nH]c3c4c(c(C=O)cc3c2c1)OC(C)(C)C=C4 | inactive | Active | inactive |
| CC(C)=CCc1c(C=O)cc(O)c2[nH]c3ccccc3c12 | inactive | inactive | inactive |
| COc1cc2c(cc1O)[nH]c1cc(O)c(C=O)cc12 | Active | Active | inactive |
